In one test the target is Calmodulin (Bos taurus) (UniProt P62157). Nature of the test: Binding affinity to bovine brain calmodulin by electrophoretic mobility assay in presence of calcium chloride. The method in brief: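 CaM pretreated 1.5 h at 30 °C with CaCl2, then test compound (0.33 µg in DMSO) applied; interaction judged from CaM band mobility on 15% polyacrylamide gel electrophoresis.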

Test [1] relates to Ileum. Nature of the test: Spasmolytic activity in guinea pig ileum assessed as inhibition of spontaneous contraction. It is filed as functional, tissue-based. The settings on record: Cavia porcellus. The method, boiled down: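 Ileum from male guinea-pigs (600-800 g) in Krebs-Henseleit, pH 7.4, isometric tension recorded. After 30 min stabilization and 10 min control period, DMSO-dissolved compound added, one concentration per segment, and recorded 10 min. Inhibition from area under curve of frequency and amplitude. Mean ±SEM of six experiments; IC50 by nonlinear curve fitting.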

Test [2] has as its system Ileum. Nature of the test: Spasmolytic activity in guinea pig ileum assessed as inhibition of spontaneous contraction relative to papaverine. The test is classed as functional, Cavia porcellus.
The nature of test [3]: Inhibition of bovine brain CaM-dependent PDE assessed as inorganic phosphate release in presence of bovine brain calmodulin. Further details: species or system Bos taurus. The method in brief:
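Bovine-brain CaM (0.2 µg) preincubated 3 min with 0.015 units CaM-deficient bovine-brain PDE in buffer with 0.3 units 5′-nucleotidase, 45 mM Tris-HCl, 5.6 mM Mg acetate, 45 mM imidazole, 2.5 mM CaCl2, pH 7.0; reaction started with 100 µL 10.8 mM cAMP, run 30 min. Phosphate measured by Sumner method at 660 nm. IC50 from concentration-inhibition curves, mean ±SEM of at least three experiments.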

Test [4] deals with Ileum. Nature of the test: Spasmolytic activity in guinea pig ileum assessed as inhibition of spontaneous contraction in presence of L-NAME. It is filed as functional, tissue-based. The conditions noted are these: Cavia porcellus. The method, boiled down:
(§1)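 Guinea-pig ileum spontaneous-contraction assay (male, 600-800 g, Krebs-Henseleit pH 7.4, isometric tension, 10 min responses, AUC-based inhibition) run in the presence of L-NAME (500 µM) or ODQ (100 µM). Concentration-response curves as mean ±SEM of six data.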

Test [5] concerns Ileum. Nature of the test: Spasmolytic activity in guinea pig ileum assessed as inhibition of spontaneous contraction in presence of ODQ. The test is classed as functional, tissue-based. The settings on record: Cavia porcellus. The method, boiled down:
as §1

Here are results for 22 compounds from ChEMBL document CHEMBL1146475, “Spasmolytic effects, mode of action, and structure-activity relationships of stilbenoids from Nidema boothii” (J Nat Prod, 2004).

Calls of active or inactive are those of the source. The calls are words filed in the database; no cut-off is given here.

For orientation: Emax means the greatest response seen or fitted, relative to the assay's reference. For orientation: IC50 means the point on the concentration scale where inhibition reaches its midpoint. `COc1ccc(CCc2cc(O)cc(O)c2)cc1O`: the result at Calmodulin (Bos taurus) was Active. In the test with Ileum [1], the Emax was 51.8% and the IC50 amounted to 700 nM. Further, the “Ratio IC50” value in the test with Ileum [2] amounted to 5.99.
`COc1ccc(CCc2ccccc2)cc1O`: at Calmodulin (Bos taurus), the result was Active. In addition, in the test on Ileum [1], the Emax is 82.2% and the IC50 was determined as 1290 nM. For the same compound, the IC50 in test [3] is 21.2 µM. In addition, the “Ratio IC50” value in the test with Ileum [2] came out at 3.28.
In the case of `COC1=CC(=O)CC12CCc1cccc(O)c1C2=O` (stereo not given) [NIDEMONE], the result at Calmodulin (Bos taurus) was Active. The IC50 in test [3] amounted to 3.2 µM.
For `COc1cc(O)cc(CCc2ccc(OC)c(O)c2)c1`, on Calmodulin (Bos taurus), the outcome was Active. In the test on Ileum [1], the Emax came out at 66.5% and the IC50 was determined as 140 nM. In addition, in test [3], the IC50 stood at 9 µM. The “Ratio IC50” value with Ileum [2] was found to be 31.33.
As for `Oc1ccc(CCc2cc(O)cc(O)c2)cc1` [DIHYDRORESVERATROL], at Calmodulin (Bos taurus), the result was Active. In the test with Ileum [1], the maximal effect (Emax) worked out at 64.1% and the IC50 turned out to be 1750 nM. Also, the “Ratio IC50” value in the test on Ileum [2] came out at 2.42.
As to `COc1cc(CCc2ccc(OC)c(OC)c2)cc(OC)c1`, on Calmodulin (Bos taurus), the outcome was Active. Moreover, in the test with Ileum [1], the Emax worked out at 84.9% and the IC50 turned out to be 620 nM. In the test with Ileum [2], the “Ratio IC50” value came to 6.82.
With `COc1cc2ccc3c(OC)c(O)ccc3c2c(OC)c1O`, in the test on Ileum [1], the IC50 came to 450 nM.
Take `COc1cccc(CCc2cc(OC)cc(OC)c2)c1`: on Calmodulin (Bos taurus), the outcome was Active. Besides, in the test with Ileum [1], the Emax was 75.6% and the IC50 was 960 nM. The “Ratio IC50” value with Ileum [2] is listed as 4.41.
With `COc1ccc(Cc2nccc3cc(OC)c(OC)cc23)cc1OC` [PAPAVERINE], in the test with Ileum [1], the Emax worked out at 91.8% and the IC50 was 4230 nM.
In the case of `COc1cc(CCc2cc(OC)c(O)c(OC)c2)ccc1O` [MOSCATILIN], in the test with Ileum [1], the Emax was found to be 73.6% and the IC50 was found to be 560 nM. The “Ratio IC50” value in the test with Ileum [2] turned out to be 7.65.
For `Oc1cccc(CCc2cc(O)cc(O)c2)c1`, on Calmodulin (Bos taurus), the outcome was Active. In the test on Ileum [1], the Emax came out at 78.5% and the 50% inhibitory concentration (IC50) was 2360 nM. Moreover, in the test on Ileum [2], the “Ratio IC50” value was found to be 1.78.
Take `COc1cc(O)cc(CCc2ccc(O)c(OC)c2)c1` [GIGANTOL]: the outcome on Calmodulin (Bos taurus) was Active. In addition, the result with Ileum [4] and in the test on Ileum [5] was inactive. Besides, the Emax with Ileum [1] was found to be 81.3%. In addition, the half-maximal inhibitory concentration (IC50) in the test with Ileum [1] came out at 260 nM; in test [3], 7 µM. Besides, the “Ratio IC50” value in the test on Ileum [2] amounted to 16.26.
For `Oc1cc(O)cc(CCc2ccc(O)c(O)c2)c1`, at Calmodulin (Bos taurus), the result was Active. In addition, in the test on Ileum [1], the Emax stood at 53.6% and the IC50 is 850 nM. For the same compound, the “Ratio IC50” value in the test on Ileum [2] came to 4.94.
As to `COc1cccc(CCc2cc(O)cc(OC)c2)c1`, the result at Calmodulin (Bos taurus) was Active. Further, in the test on Ileum [1], the maximum response (Emax) came to 58.6% and the IC50 worked out at 1280 nM. Moreover, the “Ratio IC50” value with Ileum [2] turned out to be 3.3.
Consider `COC1=CC(=O)C2=C(CCc3cc(O)ccc32)C1=O` [EPHEMERANTHOQUINONE], for which the result at Calmodulin (Bos taurus) was Active. Besides, the IC50 in test [3] was determined as 10.9 µM.
Take `COc1cc(O)cc(CCc2ccc(O)cc2)c1`: the outcome on Calmodulin (Bos taurus) was Active. Further, the Emax in the test with Ileum [1] was 85%. For the same compound, the figures for the IC50 (in the test with Ileum [1]; in test [3]) were 140 nM and 10.1 µM, respectively. The “Ratio IC50” value in the test on Ileum [2] is on record as 30.85.
Regarding `COc1cc(CCc2ccc(O)c(OC)c2)cc(OC)c1`, on Calmodulin (Bos taurus), the outcome was Active. Besides, in the test on Ileum [1], the Emax was determined as 76.4% and the IC50 amounted to 1390 nM. Further, the “Ratio IC50” value with Ileum [2] is listed as 3.05.
`Oc1cc(O)cc(CCc2ccccc2)c1` [DIHYDROPINOSYLVIN]: on Calmodulin (Bos taurus), the outcome was Active. In addition, in the test on Ileum [1], the Emax turned out to be 83.3% and the IC50 amounted to 1490 nM. In addition, the IC50 in test [3] worked out at 36.6 µM. Also, the “Ratio IC50” value in the test on Ileum [2] turned out to be 2.84.
Take `CN(C)CCCN1c2ccccc2Sc2ccc(Cl)cc21` [CHLORPROMAZINE]: in the test on Ileum [1], the Emax is 81.8%. The IC50 in the test with Ileum [1] was determined as 180 nM; in test [3], 10.3 µM. Further, in the test on Ileum [2], the “Ratio IC50” value is recorded as 23.5.
Consider `COc1cc(O)c2c(c1)CCc1cc(O)ccc1-2` [LUSIANTHRIDIN], for which the IC50 in the test on Ileum [1] was 410 nM.
On to `COc1cc(O)cc(CCc2ccc(OC)c(OC)c2)c1`, for which the outcome on Calmodulin (Bos taurus) was Active. In the test on Ileum [1], the Emax turned out to be 66% and the IC50 worked out at 580 nM. For the same compound, the “Ratio IC50” value in the test with Ileum [2] was determined as 7.32.
Consider `COc1cc(O)cc(CCc2cccc(O)c2)c1` [BATATASIN III], for which the result at Calmodulin (Bos taurus) was Active. Further, the result with Ileum [4] and in the test on Ileum [5] was inactive. For the same compound, in the test with Ileum [1], the maximal response (Emax) was 67.5%. Moreover, the IC50 was 240 nM with Ileum [1] and 13.3 µM in test [3]. In the test with Ileum [2], the “Ratio IC50” value came out at 17.62.
